Assay outcomes: PubChem BioAssay, several laboratories
This is a sample that favours compounds with a hit; in the whole collection about 1.8% have one here.
697 NFkB inh = inhibitors of PMA/ionomycin-induced NF-kB reporter, 697 cells, primary screen, B-cell NF-kB inhibitor project, cell-based, luminescence, uHTS. actives 0.33% (n = 330,000). 697 B-cell NF-kB luciferase reporter, 16 h. inhibition, % at 4 µM. AID 435022, 2010; in the data active = inhibition above about 35%
GalR3 antagonist = GalR3 antagonists in HEK293 cells, primary screen, cell-based, fluorescence readout; Galanin receptor type 3 (Homo sapiens), O60755; HEK293 GalR3-CNG cAMP membrane potential fluorescence; galR3 body fused to GalR1 C-terminus; inhibition, % at 3 µM; actives 0.44% (n = 360,000); AID 651719, 2012;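 active = inhibition above the screen-wide average plus 3 SD, cut at about 13% in these data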;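 note: forskolin and galanin both at EC90 stimulate the cells; cAMP rise reported by CNG channel membrane potential dye signal; 0% = forskolin plus galanin with DMSO and 100% = forskolin alone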
Jurkat NFkB inh = inhibitors of induced NF-kB luciferase reporter, primary screen, TCR NF-kB activation inhibitor project, cell-based, luminescence, uHTS; AID 435003, 2010; inhibition, % at 4 µM; Jurkat, PMA/ionomycin-induced NF-kB luciferase reporter; actives 0.53% (n = 330,000); in the data active = inhibition above about 50%
NR2E3 ag-1 = inhibitors of NR2E3-RetCOR corepressor binding, primary screen, NR2E3 agonist project, biochemical, TR-FRET, GST-NR2E3, biotin-RetCOR; actives 0.12% (n = 320,000); AID 2300, 2010; 1536-well; inhibition of corepressor binding, % at 4.78 µM;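 active = percent inhibition above the cutoff of mean plus 3 SD of all tested compounds, set per screening campaign, cut at about 20% in these data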;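 note: 0% = DMSO wells and 100% = biotin wells as full block of FRET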
Target sequence (Q9Y5X4 whole entry, looked up): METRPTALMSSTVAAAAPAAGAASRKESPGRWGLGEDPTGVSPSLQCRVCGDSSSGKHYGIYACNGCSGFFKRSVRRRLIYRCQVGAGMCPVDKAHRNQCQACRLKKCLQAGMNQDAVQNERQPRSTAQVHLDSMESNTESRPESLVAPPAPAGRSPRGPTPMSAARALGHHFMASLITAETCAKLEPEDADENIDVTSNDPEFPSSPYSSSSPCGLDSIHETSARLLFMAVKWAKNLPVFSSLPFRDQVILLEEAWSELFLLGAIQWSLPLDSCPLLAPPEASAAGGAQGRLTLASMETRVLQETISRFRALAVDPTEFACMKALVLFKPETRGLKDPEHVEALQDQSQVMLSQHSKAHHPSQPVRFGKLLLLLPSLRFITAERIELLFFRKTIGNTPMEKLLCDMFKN
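Material – GST-tagged NR2E3 plus biotinylated RetCOR corepressor · Quantity – NR2E3 fusion 1.35 nM · Times – 5 h incubation at 4 °C · Medium – pH 7.5 Tris-based buffer · Technique – TR-FRET, Eu(K)-anti-GST donor, streptavidin-D2 acceptor, ex 340, em 617/671 nm · Benchmarks – high control biotin, low control 0.6% DMSO · Format – 1536-well plates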
Gli-Sufu block = Gli-Sufu pathway antagonists, primary screen, luciferase luminescence, Sufu-KO-LIGHT cells, uHTS; Sufu-KO-LIGHT fibroblasts, Gli luciferase reporter luminescence; inhibition, % at 5 µM; actives 0.74% (n = 340,000); AID 588413, 2011;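 active = inhibition above about 55%, limit read from the data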;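 note: 0% = DMSO-treated cells and 100% = wells with medium but no cells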
NR2E3 ag-2 = NR2E3 agonists in two-hybrid cells, primary screen, cell-based, luminescence, CHO-S, Gal4-NCOR/VP16-NR2E3; Photoreceptor-specific nuclear receptor (Homo sapiens), Q9Y5X4; luciferase; inhibition of corepressor binding, % at 3.98 µM; actives 0.35% (n = 360,000); AID 602229, 2012;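 active = inhibition above the mean of all tested compounds plus 3 SD, cut at about 70% in these data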;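 note: 0% = DMSO with NR2E3 transfected cells and 100% = cells lacking NR2E3 construct; higher means lower luciferase signal from less NR2E3 corepressor binding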
697 NFkB conf = PMA/ionomycin-induced NF-kB reporter inhibitors, 697 retest, confirmation, B-cell NF-kB inhibitor project, cell-based, luminescence, single concentration; shares compounds with 697 NFkB inh; 697 B-cell NF-kB luciferase, 16 h; inhibition, % at 4 µM; actives 35% (n = 2,000); in the data active = inhibition mostly above about 28%, no sharp cut-off; inactive = mostly below about 22%
An asterisk follows results filed as active; i = inactive; x = no result given.

SMILES | 697 NFkB inh | GalR3 antagonist | Jurkat NFkB inh | NR2E3 ag-1 | Gli-Sufu block | NR2E3 ag-2 | 697 NFkB conf
CC(=O)Nc1ccc(S(=O)(=O)N(C)CC(=O)OCC(=O)N2CCCC2=O)cc1 | 1 | -3 | 20 | -4 | -8 | -32 | x
OC[C@H]1O[C@@H](n2cnc3c(NC4CCCC4)ncnc32)[C@H](O)[C@@H]1O | 5 | 3 | 8 | 4 | -1 | 7 | x
COc1ccc(C(=O)NC(C)c2nc3ccccc3n2C)cc1OC (configuration not stated) | -9 | -2 | -3 | 0 | 5 | -6 | x
Cc1nc2ncccn2c1-c1csc(Nc2ccccc2)n1 | 2 | -2 | -8 | -4 | 30 | 6 | x
N#Cc1c(/N=C/c2cccs2)sc2c1CCCCC2 | -426 | -4 | -135 | 1 | -26 | -14 | -209
CCN(CC(=O)Nc1c(F)cccc1F)C(=O)c1cccc(S(=O)(=O)N2CCCCCC2)c1 | -2 | -8 | -15 | 7 | 1 | 6 | x
COc1ccccc1/C=C1/SC(=S)N(CCC(=O)Nc2cccnc2)C1=O | 35* | 0 | 1 | -3 | 12 | -2 | 28*
COc1ccc(/C=C2\SC(=S)N(CCC(=O)Nc3ccc(C(=O)O)cc3)C2=O)cc1 | 44* | -8 | -19 | 0 | 32 | -27 | 60*
CCCCn1c(=S)[nH]c2cc(S(=O)(=O)N3CCOCC3)ccc21 | 8 | -4 | 21 | x | 6 | -14 | x
CC(Sc1ncnc2c1cnn2-c1ccccc1)C(=O)NCC1CCCO1 (configuration not stated) | -19 | -2 | -10 | -2 | 2 | -36 | x
Cc1ccc(S(=O)(=O)N2CC3=C(c4ccccc4)CC4(C)C(=O)C(C)(C)CC4=C3C2)cc1 (configuration not stated) | x | -6 | x | x | x | x | x
COc1ccccc1Cc1c(C(C)(C)C)nc2c(C)cc(Br)cn12 | x | -6 | x | x | x | x | x
CN1CCN(c2ccc([N+](=O)[O-])cc2C(=O)c2ccc(Cl)cc2)CC1 | -38 | -5 | 46 | 5 | 6 | -60 | x
Cc1nc2cc(-c3ccccc3)nn2c(C)c1CCC(=O)NC(C)c1ccc2c(c1)OCCO2 (configuration not stated) | 35* | 2 | 2 | 4 | 17 | -10 | 23
O=C(/C=C/Nc1ccccc1F)c1ccc(Br)cc1 | x | 2 | x | 0 | -102 | -144 | x
CCc1ccc(/C=C2/SC(=S)N(CCC(=O)Nc3ccc(C(=O)O)cc3)C2=O)cc1 | 77* | -1 | 13 | 1 | x | 1 | 72*
CCc1nc2ccc(C(=O)Nc3ccc(OC)c(OC)c3)cn2c1N(CC)Cc1cccc(Br)c1 | x | 1 | x | x | x | 3 | x
Cc1n(N)c2ccccc2[n+]1CC(=O)c1ccccc1 | -17 | 1 | 15 | 1 | -9 | 8 | x
Cc1ccc(S(=O)(=O)NCC(NCc2ccc(F)cc2)c2ccccc2)cc1 (configuration not stated) | 4 | -7 | 12 | x | 8 | 28 | x
COc1ccc(NC(=O)CCSc2nc(C)cs2)cc1 | -41 | -7 | -41 | -1 | -25 | -4 | x
CC1CCN(c2ccc([N+](=O)[O-])cn2)CC1 | -16 | 7 | -35 | 0 | -19 | -4 | x
O=S1(=O)N[C@H](Cc2ccccc2)COc2cccc(NCCO)c21 | x | -2 | x | x | x | x | x
CCCCNC(=O)c1c(N)n(/N=C/c2ccccn2)c2nc3ccccc3nc12 | 47* | x | -1 | -1 | x | x | 44*
